Test results from paper PMC4618315 (Nature, 2015).
Changes are numbered by the printed parent chain.

How the values were obtained:
Format in all cases: binding
[1] = target: T1, rGLUT5 with a single tryptophan residue (W419) (Rattus norvegicus, UniProt P43427, N50Y/W191F/W239F/W265F/W275F/W338F/W370F/W70F); assay: Tryptophan fluorescence quenching of rat GLUT5 single tryptophan; conditions: 40 mM sugar
T1 sequence (P43427 with tags, fused parts or gaps N50Y/W70F/W191F/W239F/W265F/W275F/A285T/W338F/W370F/T452S): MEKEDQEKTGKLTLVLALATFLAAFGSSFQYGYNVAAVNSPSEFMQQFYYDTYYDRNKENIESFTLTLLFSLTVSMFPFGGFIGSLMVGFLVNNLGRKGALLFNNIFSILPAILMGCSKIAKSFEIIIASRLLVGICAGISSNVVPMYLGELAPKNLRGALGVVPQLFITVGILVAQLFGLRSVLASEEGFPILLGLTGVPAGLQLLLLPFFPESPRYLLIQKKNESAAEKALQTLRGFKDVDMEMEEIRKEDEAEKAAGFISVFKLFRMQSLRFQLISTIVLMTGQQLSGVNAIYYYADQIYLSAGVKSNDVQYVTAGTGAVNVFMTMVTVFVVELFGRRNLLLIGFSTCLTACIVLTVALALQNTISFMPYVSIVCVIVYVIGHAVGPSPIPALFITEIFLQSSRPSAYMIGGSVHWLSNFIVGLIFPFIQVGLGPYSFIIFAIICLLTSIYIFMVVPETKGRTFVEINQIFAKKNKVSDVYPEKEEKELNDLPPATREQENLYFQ
Summary of the method: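 Single-Trp rat protein (N50Y plus W70F, W191F, W239F, W265F, W275F, W338F, W370F) was used at 0.06 mg/ml in 20 mM Tris pH 7.5, 150 mM NaCl, 0.03% DDM, with or without 5 mM HgCl2. Sugars were each added at 40 mM final; D-fructose was also added sequentially up to 40 mM. After 2 min at room temperature: excitation 295 nm, emission 338 nm. Kd by non-linear regression; triplicate.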

rGLUT5 Q166E = target: T2, rGLUT5 Q166E (Rattus norvegicus, UniProt P43427, A285T/N50Y/Q166E/T452S); assay: Tryptophan fluorescence quenching of purified rat GLUT5 Q166E mutant; conditions: rGLUT5 Q166E relative to WT; 40 mM sugar
T2 sequence (P43427 with tags, fused parts or gaps N50Y/Q166E/A285T/T452S): T1 sequence (P43427 with tags, fused parts or gaps N50Y/W70F/W191F/W239F/W265F/W275F/A285T/W338F/W370F/T452S) with F70W, Q166E, F191W, F239W, F265W, F275W, F338W, F370W
Summary of the method: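 Deglycosylated N50Y rat background carried the Q166E mutation, made by PCR mutagenesis and purified as WT (Ni-NTA, SEC in DDM). Protein was used at 0.06 mg/ml in 20 mM Tris pH 7.5, 150 mM NaCl, 0.03% DDM, with or without 5 mM HgCl2 pre-incubation. Single 40 mM D-fructose or D-glucose additions, or increasing D-glucose, were incubated 2 min at room temperature. Readout: excitation 295 nm, 338 nm emission peak; triplicate.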

[2] = target: T3, rGLUT5 (rat GLUT5 deglycosylation mutant N50Y, "WT") (Rattus norvegicus, UniProt P43427, A285T/N50Y/T452S); assay: Tryptophan fluorescence quenching of purified rat GLUT5 WT
T3 sequence (P43427 with tags, fused parts or gaps N50Y/A285T/T452S): T1 sequence (P43427 with tags, fused parts or gaps N50Y/W70F/W191F/W239F/W265F/W275F/A285T/W338F/W370F/T452S) with F70W, F191W, F239W, F265W, F275W, F338W, F370W

bovine GLUT5 = target: T4, bovine GLUT5 (Bos taurus, UniProt P58353, N51A)
T4 sequence (P58353 with tags, fused parts or gaps N51A): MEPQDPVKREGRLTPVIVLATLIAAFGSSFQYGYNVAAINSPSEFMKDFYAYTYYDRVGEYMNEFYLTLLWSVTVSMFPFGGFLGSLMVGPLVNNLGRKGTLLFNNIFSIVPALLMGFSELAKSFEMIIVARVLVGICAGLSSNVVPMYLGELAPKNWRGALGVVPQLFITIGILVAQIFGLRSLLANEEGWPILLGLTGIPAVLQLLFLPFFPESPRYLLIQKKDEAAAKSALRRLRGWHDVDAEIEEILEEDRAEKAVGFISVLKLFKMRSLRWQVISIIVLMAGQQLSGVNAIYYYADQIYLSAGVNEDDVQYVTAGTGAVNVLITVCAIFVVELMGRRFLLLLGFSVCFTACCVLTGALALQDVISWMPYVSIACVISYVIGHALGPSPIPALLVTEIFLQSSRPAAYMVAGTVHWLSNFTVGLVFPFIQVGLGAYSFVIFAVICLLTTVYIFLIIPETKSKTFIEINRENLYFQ
Summary of the method: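 Bovine construct (residues 1–473 of 501, N51A deglycosylation) was expressed in S. cerevisiae, solubilised in 1% DDM and bound to Ni-NTA. It was TEV-cleaved and run on SEC in 10 mM Tris-HCl pH 7.5, 150 mM NaCl, 0.09% UDMβ. D-fructose was added sequentially, with 2 min room-temperature incubation after each addition. Trp fluorescence: excitation 295 nm, emission 338 nm.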

SMILES: O=C(CO)[C@H](O)[C@@H](O)[C@@H](O)CO [L-fructose, reference compound]
- tryptophan quenching (in words) [1]: No tryptophan quenching

SMILES: OC[C@H]1OC(O)[C@H](O)[C@@H](O)[C@@H]1O (stereo partly drawn) [D-glucose]
- sugar binding (in words) (rGLUT5 Q166E): robust binding
- tryptophan quenching (in words) [1]: No tryptophan quenching

SMILES: O=C[C@H](O)[C@@H](O)[C@@H](O)[C@H](O)CO [D-galactose]
- tryptophan quenching (in words) [1]: No tryptophan quenching

SMILES: O=C(CO)[C@@H](O)[C@H](O)[C@H](O)CO [D-fructose]
- Kd ([2]; Kd, purified rGLUT5 WT (N50Y) in DDM, excitation 295 nm, emission 338 nm, n = 3): 6 to 9 mM
- quenching of tryptophan fluorescence (in words) ([2]; addition of sugar (40 mM) to rGLUT5): strong quenching
- sugar binding (in words) (rGLUT5 Q166E): clearly weakens
- Kd (bovine GLUT5): 5.5 ± 0.6 mM
